SMILES strings stand for the structures. The list shows a part of the results. Inconclusive results are not listed. A number with no mark means an inactive call. Calls of active or inactive are those of the source.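 Rule for the calls, unless noted: active = thallium flux slope beyond 3 SD from same-plate DMSO control mean in most replicates, usually higher, sometimes lower; inconclusive = repeat tests gave conflicting results; inactive = no significant difference from controls in most replicates.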

For the first test, the target named is Solute carrier family 12 member 5 (Homo sapiens) (UniProt Q9H2X9). Put plainly: KCC2 inhibitors and activators, ouabain retest, confirmation, HEK-KCC2 cells (AID 1717).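 Note: slope of initial-normalized fluorescence between seconds 10 and 20 after thallium.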 Particulars: HEK293-KCC2, thallium flux FluoZin2 fluorescence, at 10 µM, bidirectional: low = inhibitor, high = activator.
Chain of Solute carrier family 12 member 5 (Homo sapiens) (Q9H2X9 whole entry, looked up): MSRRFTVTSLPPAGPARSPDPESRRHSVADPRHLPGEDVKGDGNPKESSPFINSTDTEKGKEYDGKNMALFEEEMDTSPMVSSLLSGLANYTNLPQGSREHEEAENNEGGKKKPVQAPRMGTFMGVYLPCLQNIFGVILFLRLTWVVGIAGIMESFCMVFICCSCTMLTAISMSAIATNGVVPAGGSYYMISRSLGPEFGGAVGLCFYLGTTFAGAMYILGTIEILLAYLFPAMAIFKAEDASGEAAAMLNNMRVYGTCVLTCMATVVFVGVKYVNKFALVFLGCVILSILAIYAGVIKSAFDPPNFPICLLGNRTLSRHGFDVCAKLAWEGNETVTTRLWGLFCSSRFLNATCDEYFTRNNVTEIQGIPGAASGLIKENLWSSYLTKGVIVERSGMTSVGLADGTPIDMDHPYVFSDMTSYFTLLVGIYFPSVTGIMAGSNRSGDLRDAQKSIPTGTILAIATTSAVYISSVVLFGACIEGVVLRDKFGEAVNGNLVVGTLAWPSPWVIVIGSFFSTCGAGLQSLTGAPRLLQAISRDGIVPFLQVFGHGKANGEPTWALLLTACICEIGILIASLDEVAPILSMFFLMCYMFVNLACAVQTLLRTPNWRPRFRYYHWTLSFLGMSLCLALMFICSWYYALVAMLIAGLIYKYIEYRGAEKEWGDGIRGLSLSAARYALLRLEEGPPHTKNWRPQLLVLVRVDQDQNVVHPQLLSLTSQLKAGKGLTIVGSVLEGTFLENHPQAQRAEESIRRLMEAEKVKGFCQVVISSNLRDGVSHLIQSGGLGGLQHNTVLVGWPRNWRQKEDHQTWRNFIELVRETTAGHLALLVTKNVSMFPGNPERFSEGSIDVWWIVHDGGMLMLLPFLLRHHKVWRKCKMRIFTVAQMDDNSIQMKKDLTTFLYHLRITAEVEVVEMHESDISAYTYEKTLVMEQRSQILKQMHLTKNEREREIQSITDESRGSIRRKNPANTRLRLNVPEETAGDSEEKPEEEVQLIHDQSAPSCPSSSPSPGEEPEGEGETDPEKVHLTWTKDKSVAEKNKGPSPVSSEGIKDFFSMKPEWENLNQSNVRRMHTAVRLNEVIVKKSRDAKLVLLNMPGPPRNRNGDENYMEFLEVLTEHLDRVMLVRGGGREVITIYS
On to `Cc1cccc(NC(=S)NC(=O)c2ccc(Br)o2)c1`, for which the raw Tl+ flux slope (below DMSO = inhibition, above = activation) is 0.124 (active). Still for that read-out and setting: the same measure for `COc1ccc(-n2c(=S)[nH]c3sc4c(c3c2=O)CCc2ccccc2-4)cc1`: 0.0311 (active); for `Oc1c(C=Nc2cccc3nsnc23)ccc2ccccc12`: 0.0438; for `COc1ccc(C(=O)NC(=S)NNC(=O)c2c(-c3ccccc3)noc2C)cc1`: 0.0401 (active). Same read-out and setting: the value for `COc1ccc(NC(=O)N2CCC(Cc3ccccc3)CC2)cc1` was 0.0137 (active); that for `O=C(CSC1=NCCS1)Nc1nc(-c2ccccc2)cs1` was 0.0163 (active); that for `CS(=O)(=O)c1sc(C(=O)NC(=S)Nc2ccc(OC(F)(F)F)cc2)c2c1C=CCC2` was 0.0498 (active).

For the compound `O=C(CCC(=O)OCc1cccc(C(=O)Oc2ccccc2)c1)Nc1cccc2ccccc12`, the raw Tl+ flux slope (below DMSO = inhibition, above = activation) is 0.0171. For `Cc1cc(C)nc(SC(C)C(=O)N/N=C/c2cccs2)n1` (centres undefined), the raw Tl+ flux slope (below DMSO = inhibition, above = activation) is 0.0216.

As for `O=S(=O)(c1ccc(F)cc1)N1CCN(C(=S)NCc2ccco2)CC1`, the raw Tl+ flux slope (below DMSO = inhibition, above = activation) was 0.0185. In the case of `C=CCNC(=S)N/N=C/c1ccc(C)s1`, the raw Tl+ flux slope (below DMSO = inhibition, above = activation) was 0.0521 (active). On the same count and under the same terms, the same measure for `Brc1ccc(C2=CC(c3ccco3)n3ncnc3N2)cc1` (centres undefined): 0.00899 (active); for `S=C(NN=C1CCN(Cc2ccccc2)CC1)NC1CCCCC1`: 0.0155 (active). The same measure, in the same setting: the same measure for `c1cncc(-c2nnc3n2C2(CCCCC2)Cc2ccccc2-3)c1`: 0.0153. Still for that read-out and setting: the same measure for `COc1ccc(NC(=O)COC(=O)c2ccc(NS(=O)(=O)/C=C/c3ccccc3)cc2)cc1`: 0.0244. Take `N=c1oc2ccccc2cc1C(=O)N/N=C/c1ccccc1`: the raw Tl+ flux slope (below DMSO = inhibition, above = activation) is 0.0198 (active).

Turning to `CCc1ccc2nc3sc(C(=O)Nc4nnc(CC)s4)c(N)c3cc2c1`, the raw Tl+ flux slope (below DMSO = inhibition, above = activation) was 0.0132 (active). On to `O=C(NNc1ccccc1Cl)C(O)(c1cccc(C(F)(F)F)c1)c1cccc(C(F)(F)F)c1`, for which the raw Tl+ flux slope (below DMSO = inhibition, above = activation) was 0.0285 (active). On the same count and under the same terms, the same measure for `CCOc1ccc(NC(=O)CN(C)CC(=O)Nc2cccc(Cl)c2C)cc1OCC`: 0.0213; for `C=CCNC(=S)NNC(=O)COc1c(Cl)cc(Cl)cc1Cl`: 0.03 (active). Consider `Cc1nc(SCC(=O)N2CCc3ccccc3C2)c2c(C)c(C)sc2n1`, for which the raw Tl+ flux slope (below DMSO = inhibition, above = activation) is 0.0144. Take `COc1ccc(CNC(=O)CCn2cccc2)cc1`: the raw Tl+ flux slope (below DMSO = inhibition, above = activation) is 0.0168.

Consider `Cc1ccccc1N/N=C/c1ccc(N2CCOCC2)cc1`, for which the raw Tl+ flux slope (below DMSO = inhibition, above = activation) is 0.0234. Take `Cc1ccc(/C=N/NC(=S)NC2CCCCC2)o1`: the raw Tl+ flux slope (below DMSO = inhibition, above = activation) is 0.0502 (active). Take `CCOC(=O)CSc1nnc(CNC(=O)c2cccs2)n1-c1ccccc1`: the raw Tl+ flux slope (below DMSO = inhibition, above = activation) was 0.0178. On the same count and under the same terms, the same measure for `COc1ccc(C(=O)NN(C)c2nc(-c3ccccc3)cc(C)c2S(C)(=O)=O)cc1`: 0.0204.

Turning to `Cc1c(NC(=O)CSc2cccc3cccnc23)c(=O)n(-c2ccccc2)n1C`, the raw Tl+ flux slope (below DMSO = inhibition, above = activation) was 0.0324 (active). The same measure, in the same setting: the same measure for `Cc1ccc(N2C(=O)C(Cc3ccccc3)NC2=S)cc1` (centres undefined): 0.0236; for `CC(C)C1Nc2c(C(=O)O)cccc2C(Nc2ccccc2C(=O)O)C1(C)C` (centres undefined): 0.0131 (active); for `O=C(Nc1nnc(C2COc3ccccc3O2)o1)c1ccc(F)cc1` (centres undefined): 0.0495 (active). On to `Cc1cccc(NS(=O)(=O)c2ccc(C)c(C(N)=O)c2)c1`, for which the raw Tl+ flux slope (below DMSO = inhibition, above = activation) is 0.0187. The same measure, in the same setting: the same measure for `C=CCn1c(=S)[nH]c2scc(-c3ccco3)c2c1=O`: 0.0814 (active). As for `COc1ccc2[nH]c(=S)cc(C)c2c1`, the raw Tl+ flux slope (below DMSO = inhibition, above = activation) is 0.0267. Take `Cc1nnc(SC(C(=O)Nc2cc(Cl)cc(Cl)c2)c2ccccc2)[nH]c1=O` (centres undefined): the raw Tl+ flux slope (below DMSO = inhibition, above = activation) was 0.0159 (active).

Test system in the next test: not listed separately
Put plainly: native HEK Tl+ uptake effects, second counter-screen – HEK cells, counterscreen 2, counter-screen for KCC2 modulator project, confirmation (AID 1718;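 active = thallium flux slope above the same plate's solvent-control mean plus 3 SD in both duplicate wells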;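 note: run without ouabain in cells lacking the KCC2 cotransporter; slope of fluorescence scaled to its starting value between 10 and 20 s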). Particulars: HEK293 parental, thallium flux FluoZin-2 fluorescence slope; at 10 µM. The method, boiled down: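 System: Parental HEK cells | Also added: Thallium sulfate stimulus buffer | Compound dosing: Single 10 µM final compound dose, 0.1% DMSO | Schedule: Overnight cell culture at 37 °C, 48 min dye loading, compound before thallium | Signal: FluoZin-2 fluorescence kinetics | Repeats: Replicate wells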
(In general: Counterscreens check selectivity or assay interference.)
`Cc1cccc(NC(=S)NC(=O)c2ccc(Br)o2)c1`: the thallium flux slope was 0.0866 (active).

Regarding `Oc1c(C=Nc2cccc3nsnc23)ccc2ccccc12`, the thallium flux slope was 0.0106.

`COc1ccc(C(=O)NC(=S)NNC(=O)c2c(-c3ccccc3)noc2C)cc1`: the thallium flux slope was 0.0396 (active).

With `O=C(CSC1=NCCS1)Nc1nc(-c2ccccc2)cs1`, the thallium flux slope was 0.0115. Same read-out and setting: the value for `O=C(CCC(=O)OCc1cccc(C(=O)Oc2ccccc2)c1)Nc1cccc2ccccc12` was 0.00997; that for `Cc1cc(C)nc(SC(C)C(=O)N/N=C/c2cccs2)n1` (centres undefined) was 0.00957; that for `O=S(=O)(c1ccc(F)cc1)N1CCN(C(=S)NCc2ccco2)CC1` was 0.0111. Take `Brc1ccc(C2=CC(c3ccco3)n3ncnc3N2)cc1` (centres undefined): the thallium flux slope was 0.00724 (active). Same read-out and setting: the same measure for `S=C(NN=C1CCN(Cc2ccccc2)CC1)NC1CCCCC1`: 0.0111. For `c1cncc(-c2nnc3n2C2(CCCCC2)Cc2ccccc2-3)c1`, the thallium flux slope was 0.00983. In the case of `O=C(NNc1ccccc1Cl)C(O)(c1cccc(C(F)(F)F)c1)c1cccc(C(F)(F)F)c1`, the thallium flux slope was 0.018 (active). Regarding `CCOc1ccc(NC(=O)CN(C)CC(=O)Nc2cccc(Cl)c2C)cc1OCC`, the thallium flux slope is 0.0107.

For the compound `Cc1nc(SCC(=O)N2CCc3ccccc3C2)c2c(C)c(C)sc2n1`, the thallium flux slope was 0.0108.

For the compound `COc1ccc(CNC(=O)CCn2cccc2)cc1`, the thallium flux slope was 0.0101.

For `CCOC(=O)CSc1nnc(CNC(=O)c2cccs2)n1-c1ccccc1`, the thallium flux slope is 0.0106.

As to `COc1ccc(C(=O)NN(C)c2nc(-c3ccccc3)cc(C)c2S(C)(=O)=O)cc1`, the thallium flux slope was 0.0107. Turning to `O=C(Nc1nnc(C2COc3ccccc3O2)o1)c1ccc(F)cc1` (centres undefined), the thallium flux slope was 0.0126 (active). In the case of `Cc1cccc(NS(=O)(=O)c2ccc(C)c(C(N)=O)c2)c1`, the thallium flux slope is 0.0102.

`C=CCn1c(=S)[nH]c2scc(-c3ccco3)c2c1=O`: the thallium flux slope was 0.0843 (active). `COc1ccc2[nH]c(=S)cc(C)c2c1`: the thallium flux slope was 0.0122 (active).
